Measured values as given in ChEMBL document CHEMBL4376841, “Discovery of a Synergistic Inhibitor of cAMP-Response Element Binding Protein (CREB)-Mediated Gene Transcription with 666-15” (J Med Chem, 2019).
Calls of active or inactive are those of the source. No cut-off for these calls is given here.

Key:
[1] = Drug metabolism in pH 7.4 PBS assessed as 3-(3-aminopropoxy)-N-(4-chloro-2-hydroxy-phenyl)naphthalene-2-carboxamide formation by NMR analysis
[2] = Solubility in ddIH2O; type: physicochemical; details: ddIH2O (double-deionized water)
[3] = Drug metabolism in pH 7.4 PBS assessed as 3,4-Dihydronaphtho[2,3-f][1,4]oxazepin-5(2H)-one formation by NMR analysis
[4] = Drug metabolism in pH 7.4 PBS assessed as tert-butyl 3-(3-(2-(tert-butoxycarbonyloxy)-4-chlorophenylcarbamoyl)naphthalen-2-yloxy)propylcarbamate formation by NMR analysis
[5] = Inhibition of CREB (unknown origin) expressed in HEK293T cells assessed as inhibition of forskolin-induced CREB transcription activity incubated for 30 mins by luciferase reporter gene assay; type: cell-based; details: Homo sapiens, HEK-293T, 0.5 h
How it was run: (§1)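 HEK293T cells were transfected for 3 h with pCRE-RLuc (Renilla luciferase driven by three tandem CRE copies), then replated and left to attach overnight. Compounds, alone or combined, were added 30 min before Fsk (10 μM), followed by 5 h at 37 °C. Renilla luciferase was normalised to well protein (RLU/μg). IC50 came from nonlinear regression; at least two independent experiments in triplicate.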

[6] = Drug level in pH 7.4 PBS treated with 2-(3-(2-Aminoethoxy)-2-naphthamido)-5-chlorophenyl 3-(3- Aminopropoxy)-2-naphthoate Dihydrochloride assessed as compound formation by NMR analysis; type: physicochemical; details: buffer
Homo sapiens [7] = species on record: Homo sapiens; test: (§2) Synergistic potentiation of 2-(3-(2-Aminoethoxy)-2-naphthamido)-5-chlorophenyl 3-(3- Aminopropoxy)-2-naphthoate Dihydrochloride-induced inhibition of CREB (unknown origin) expressed in HEK293T cells assessed as inhibition of forskolin-induced CREB transcription activity at 5 to 10 uM incubated for 30 mins by luciferase reporter gene assay; type: cell-based; how it was run: as §1
[8] = Inhibition of Kix-Kid interaction (unknown origin) by biochemical split Renilla luciferase complementation assay; set-up: species or system Homo sapiens
Homo sapiens [9] = species on record: Homo sapiens; test: as §2, with “activity by measuring combination index” for “activity”, “assay based Chou-Talalay method” for “assay”; type: cell-based
How it was run: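 CRE-driven Renilla luciferase reporter in transfected HEK293T cells. Combinations were added 30 min before Fsk (10 μM) for 5 h. Activity was normalised to protein. Combination indexes were calculated by the Chou-Talalay method: CI > 1.0 antagonism, CI = 1.0 additive, CI < 1.0 synergy.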

Homo sapiens [10] = species on record: Homo sapiens; test: (§3) Inhibition of CREB in HEK293T cells assessed as inhibition of Fsk-induced NR4A2 gene expression at 5 uM pre-incubated for 1 hr before Fsk stimulation for 45 mins by qRT-PCR analysis; type: cell-based
How it was run: (§4)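 HEK293T cells in DMEM/10% FBS were pretreated with compounds, singly or in combination, for 1 h, then stimulated with Fsk (10 μM) for 45 min. Total RNA was isolated and NR4A2 transcript measured by qRT-PCR using the ΔΔCt method, with HPRT as reference. SEM of two independent experiments in triplicate; Student t-test.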

Homo sapiens [11] = species on record: Homo sapiens; test: as §3, with “Synergistic potentiation of 50 nM 2-(3-(2-Aminoethoxy)-2-naphthamido)-5-chlorophenyl 3-(3- Aminopropoxy)-2-naphthoate Dihydrochloride-induced inhibition” for “Inhibition”; type: cell-based; how it was run: as §4
MDA-MB-231 [12] = test: Growth inhibition of human MDA-MB-231 cells at 0.5 to 1 uM incubated for 72 hrs by MTT assay; type: functional, cell-based
How it was run: (§5)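 MDA-MB-231 cells were seeded at 1000/well, attached overnight, then given compounds (alone or combined) for 72 h at 37 °C. MTT (0.5 mg/mL) was added for 3 h, formazan dissolved in DMSO, and A570 read. Growth % = 100×(A_treated − A_initial)/(A_control − A_initial), with time-0 baseline.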

MDA-MB-231 [13] = test: Synergistic potentiation of 2-(3-(2-Aminoethoxy)-2-naphthamido)-5-chlorophenyl 3-(3- Aminopropoxy)-2-naphthoate Dihydrochloride-induced growth inhibition of human MDA-MB-231 cells incubated for 72 hrs by MTT assay; type: functional; how it was run: as §5

Compound | solubility [2] | IC50 [5] | Drug uptake [6] | Activity (Homo sapiens [7]) | further results
O=C1NCCOc2cc3ccccc3cc21 |  | > 50 µM | Active | inactive | 
Cl.NCCCOc1cc2ccccc2cc1C(=O)NCCOc1cc2ccccc2cc1C(=O)Nc1ccc(Cl)cc1O | < 0.5 mg/mL |  |  |  | 
NCCCOc1cc2ccccc2cc1C(=O)Nc1ccc(Cl)cc1O |  | 26.3 µM | Active | Active | IC50 [8]: > 50 µM; CI (Homo sapiens [9]): < 1; inhibition (Homo sapiens [10]): inactive; Activity (Homo sapiens [11]): Active; growth inhibition (GI) (MDA-MB-231 [12]): inactive; CI (MDA-MB-231 [13]): <1

More lines, main results first:

solubility [2] | IC50 [5] | Drug uptake [6] | Compound | Activity (Homo sapiens [7]) | further results
> 100 mg/mL | 0.25 µM |  | Cl.Cl.NCCCOc1cc2ccccc2cc1C(=O)Oc1cc(Cl)ccc1NC(=O)c1cc2ccccc2cc1OCCN |  | Drug metabolism [1]: Metabolite detected; Drug metabolism [3]: 29%; Drug metabolism [4]: 47%
 |  | Active | CC(C)(C)OC(=O)NCCCOc1cc2ccccc2cc1C(=O)Nc1ccc(Cl)cc1OC(=O)C(C)(C)C |  | 
